ChEMBL document CHEMBL4007382 (Eur J Med Chem, 2017)

Key:
Cholinesterase = Cholinesterase (Equus caballus, UniProt P81908); test: Inhibition of equine serum BuChE using S-butyrylthiocholine iodide as substrate preincubated for 60 mins followed by substrate addition measured after 5 mins by Ellman's method
Method in brief: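 Equine serum BChE (0.1 U/mL) in 100 mM sodium phosphate, pH 8, was preincubated at 37°C for 60 min with seven inhibitor concentrations (top 1×10^-5 M; stocks in acetonitrile:water 1:9). Added mix contained BTCh 2.5 mM and DTNB 3.4 mM. A412 was read for 5 min at 37°C, with enzyme-free blank subtracted. Triplicates.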

Acetylcholinesterase = Acetylcholinesterase (Electrophorus electricus, UniProt O42275); test: Inhibition of electric eel AChE using S-acetylthiocholine iodide as substrate preincubated for 60 mins followed by substrate addition measured after 5 mins by Ellman's method
Chain of Acetylcholinesterase (O42275 whole entry): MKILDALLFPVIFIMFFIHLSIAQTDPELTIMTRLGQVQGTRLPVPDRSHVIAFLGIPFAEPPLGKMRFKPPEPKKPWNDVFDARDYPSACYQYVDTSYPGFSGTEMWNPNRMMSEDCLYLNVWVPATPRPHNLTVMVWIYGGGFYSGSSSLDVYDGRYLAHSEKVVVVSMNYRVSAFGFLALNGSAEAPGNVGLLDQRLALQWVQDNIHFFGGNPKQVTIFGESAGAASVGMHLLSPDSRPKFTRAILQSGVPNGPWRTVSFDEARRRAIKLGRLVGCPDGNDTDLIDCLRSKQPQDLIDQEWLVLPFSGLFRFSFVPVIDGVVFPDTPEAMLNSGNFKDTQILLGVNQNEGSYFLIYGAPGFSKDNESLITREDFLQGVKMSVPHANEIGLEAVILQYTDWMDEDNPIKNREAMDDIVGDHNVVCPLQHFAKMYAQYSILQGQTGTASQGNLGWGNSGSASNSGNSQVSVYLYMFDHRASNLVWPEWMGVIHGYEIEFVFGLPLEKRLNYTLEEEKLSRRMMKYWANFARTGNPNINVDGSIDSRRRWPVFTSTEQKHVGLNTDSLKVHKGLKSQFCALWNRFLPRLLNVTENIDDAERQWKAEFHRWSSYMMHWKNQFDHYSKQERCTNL

Chain of Cholinesterase (P81908 whole entry): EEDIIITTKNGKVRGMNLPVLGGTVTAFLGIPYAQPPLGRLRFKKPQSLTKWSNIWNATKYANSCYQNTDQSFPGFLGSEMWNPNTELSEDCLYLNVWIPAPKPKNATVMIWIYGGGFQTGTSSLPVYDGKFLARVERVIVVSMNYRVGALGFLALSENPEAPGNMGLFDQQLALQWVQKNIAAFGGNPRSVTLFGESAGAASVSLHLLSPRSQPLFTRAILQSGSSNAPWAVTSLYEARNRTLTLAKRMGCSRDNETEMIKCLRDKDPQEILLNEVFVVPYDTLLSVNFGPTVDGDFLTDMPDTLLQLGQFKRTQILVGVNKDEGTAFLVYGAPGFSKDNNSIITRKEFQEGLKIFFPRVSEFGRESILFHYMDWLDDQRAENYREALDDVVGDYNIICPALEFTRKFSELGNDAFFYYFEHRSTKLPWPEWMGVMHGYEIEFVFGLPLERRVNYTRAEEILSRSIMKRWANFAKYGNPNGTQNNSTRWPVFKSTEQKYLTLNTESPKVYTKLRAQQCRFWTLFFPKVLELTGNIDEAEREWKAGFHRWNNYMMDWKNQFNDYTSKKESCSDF

CCN(C)C(=O)Oc1cc(OC(=O)N(C)CC)cc(C(O)CNC(C)(C)C)c1 (stereo not given)
IC50 (Cholinesterase): 113 nM
IC50 (Acetylcholinesterase): > 100000 nM

C#Cc1cccc(NCC(O)c2cc(OC(=O)N(C)C)cc(OC(=O)N(C)C)c2)c1 (stereo not given)
IC50 (Cholinesterase): 686 nM
IC50 (Acetylcholinesterase): > 100000 nM

CN(C)C(=O)Oc1cc(OC(=O)N(C)C)cc(C(O)CNC(C)(C)c2ccccc2)c1 (stereo not given)
IC50 (Cholinesterase): 476 nM
IC50 (Acetylcholinesterase): > 100000 nM

CN(C)C(=O)Oc1cc(OC(=O)N(C)C)cc(C(O)CNc2ccccc2)c1 (stereo not given)
IC50 (Cholinesterase): 2400 nM
IC50 (Acetylcholinesterase): > 100000 nM

CN(C)C(=O)Oc1cc(OC(=O)N(C)C)cc(C(O)CN2CCCCC2)c1 (stereo not given)
IC50 (Cholinesterase): 100 nM
IC50 (Acetylcholinesterase): > 100000 nM

CN(C)C(=O)Oc1cc(OC(=O)N(C)C)cc(C(O)CNc2ccc(I)cc2)c1 (stereo not given)
IC50 (Cholinesterase): 4700 nM
IC50 (Acetylcholinesterase): > 100000 nM

CN(C)C(=O)Oc1cc(OC(=O)N(C)C)cc(C(O)CNC2CCCCC2)c1 (stereo not given)
IC50 (Cholinesterase): 224 nM
IC50 (Acetylcholinesterase): > 100000 nM

CN(C)C(=O)Oc1cc(OC(=O)N(C)C)cc(C(O)CN2CCCC2)c1 (stereo not given)
IC50 (Cholinesterase): 253 nM
IC50 (Acetylcholinesterase): 41300 nM

CCN(C)C(=O)Oc1cc(OC(=O)N(C)CC)cc(C(O)CN2CCCCC2)c1 (stereo not given)
IC50 (Cholinesterase): 108 nM
IC50 (Acetylcholinesterase): > 100000 nM

CN(C)C(=O)Oc1cc(OC(=O)N(C)C)cc(C(O)CNC2CCCC2)c1 (stereo not given)
IC50 (Cholinesterase): 130 nM
IC50 (Acetylcholinesterase): 65900 nM
